Results pooled from the literature.
Observed: cell growth or viability

Structure (SMILES) | cell line | method | time | endpoint | result
COc1cc(OC)c2nccc(N3CCc4c(cc(Cn5ccnc5)cc4-c4cn(C)nc4C(F)(F)F)C3=O)c2c1 | K562 | ATP luminescence | 5 days | GI50 | 7300 nM
CC1(C)CCC(CN2CCN(c3ccc(C(=O)NS(=O)(=O)c4ccc(NCC5CCOCC5)c([N+](=O)[O-])c4)c(Oc4cnc5[nH]ccc5c4)c3)CC2)=C(c2ccc(Cl)cc2)C1 | MDCK |  | 24 h | EC50 | > 50000 nM
COc1cc(Nc2nccc(-c3cnn4nc(OC)ccc34)n2)cc(C(F)(F)F)c1 | P31-FUJ | ATP luminescence |  | IC50 | 1100 nM
Cc1cc(C)n(C(=S)[S][Au][PH](CCCCCC[PH]([Au][S]C(=S)n2nc(C)cc2C)(c2ccccc2)c2ccccc2)(c2ccccc2)c2ccccc2)n1 | UO-31 |  |  | GI50 | 482 nM
COc1ccc(-c2ccc(-c3ccc(C(=N)N)nc3)s2)cc1 | UO-31 |  |  | GI50 | 1640 nM
CCc1n(Cc2ccc3ccccc3n2)cc[n+]1Cc1ccc2ccccc2c1 | HOP-62 | SRB |  | TGI | 7020 nM
CCCCc1ccc2[nH]c(NC(=O)OC)nc2c1 | CAL-27 |  | 72 h | IC50 | 270 nM
CCCc1n(Cc2ccc3ccccc3n2)cc[n+]1Cc1ccc2ccccc2c1 | HOP-92 | SRB |  | TGI | 1120 nM
COc1cc(-c2ccc(-c3ccc(C(=N)N)nc3)s2)cc(OC)c1OC | HOP-92 | SRB |  | GI50 | 1910 nM
Cc1n(Cc2ccc3ccccc3n2)cc[n+]1Cc1ccc2ccccc2c1 | HOP-92 | SRB |  | TGI | 3810 nM
Nc1ncnc2c1ncn2[C@@H]1O[C@H](CO)[C@@H](O)[C@@H]1O | CAL-27 |  | 72 h | IC50 | > 20000 nM
CCc1n(Cc2ccc3ccccc3n2)cc[n+]1Cc1ccc2ccccc2n1 | HOP-92 | SRB |  | TGI | 521 nM
Nc1c2c(nc3ccccc13)CCCC2O (stereo not shown) | CAL-27 |  | 72 h | IC50 | > 20000 nM
